According to ChEMBL document CHEMBL3853307, “Anti-inflammatory Effect of Methyl Gallate on Experimental Arthritis: Inhibition of Neutrophil Recruitment, Production of Inflammatory Mediators, and Activation of Macrophages” (J Nat Prod, 2016):
Active and inactive are the calls of the source. The rule behind the calls is not given here.

Key:
Mus musculus [1] = assay: Antiinflammatory activity in C57BL/6 mouse assessed as inhibition of zymosan-induced IL-1beta production in cell-free supernatant of knee joint synovial washes at 7 mg/kg, po administered 1 hr prior to zymosan challenge measured at 6 to 24 hrs by sandwich ELISA method; type: functional, organism-based
How it was run: (§1)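 Male C57BL/6 mice (18−22 g), fasted overnight, dosed orally (in filtered water, 200 μL) or i.p. 1 h before i.a. zymosan (500 μg in 25 μL saline) into left knee; contralateral knee got vehicle. Synovial cavity washed twice with 150 μL PBS/10 mM EDTA at 6 and 24 h; washes spun 400g 10 min, 4 °C. Cytokines measured by sandwich ELISA, LTB4/PGE2 by EIA (pg/mL); six mice/group, two experiments.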

Mus musculus [2] = assay: Antiinflammatory activity in C57BL/6 mouse assessed as inhibition of zymosan-induced knee joint edema formation at 7 mg/kg, po administered 1 hr prior to zymosan challenge measured at 6 hrs relative to control; type: functional; conditions: C57BL/6, Knee joint
How it was run: (§2)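 Male C57BL/6 mice, fasted overnight, dosed orally (vehicle saline/water, 200 μL) or i.p. 1 h before zymosan (500 μg in 25 μL saline, i.a., left knee). Knee swelling measured as change in transverse diameter from basal by digital caliper (mm). Synovial washes (PBS/EDTA) counted on a particle counter; differentials from May-Grünwald-Giemsa cytospins, cells ×10^5/cavity. Sampled at 6 and/or 24 h; seven mice/group.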

J774.A1 [3] = assay: Antiinflammatory activity in mouse J774A.1 cells assessed as inhibition of zymosan and IFNgamma-induced COX2 expression at 1 to 10 uM preincubated for 1 hr followed by zymosan and IFNgamma addition measured after 24 hrs by Western blot analysis; type: functional, cell-based
How it was run: (§3)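 J774A.1 cells in six-well plates pretreated 1 h (0.1−10 μM) before zymosan (10 μg per 10^5 cells) and/or IFN-γ (25 U/mL) for 24 h. Lysates (Tris/NaCl/MgCl2/0.5% NP40 with protease inhibitors); 30 μg protein run on 7.5% SDS-PAGE, transferred to PVDF, probed for COX-2, iNOS and α-tubulin.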

Mus musculus [4] = assay: Antiinflammatory activity in C57BL/6 mouse assessed as inhibition of zymosan-induced LTB4 production in cell-free supernatant of knee joint synovial washes at 7 mg/kg, po administered 1 hr prior to zymosan challenge measured at 6 to 24 hrs by immunosorbent assay; type: functional, organism-based; how it was run: as §1
Mus musculus [5] = assay: Antiinflammatory activity in C57BL/6 mouse assessed as inhibition of zymosan-induced total leukocyte accumulation in articular cavity at 7 mg/kg, po administered 1 hr prior to zymosan challenge measured at 24 hrs; type: functional, organism-based; how it was run: as §2
Mus musculus [6] = assay: Antiinflammatory activity in C57BL/6 mouse assessed as inhibition of zymosan-induced knee joint edema formation at 0.7 to 70 mg/kg, po administered 1 hr prior to zymosan challenge measured at 6 hrs; type: functional, organism-based; how it was run: as §2
Mus musculus [7] = assay: Antiinflammatory activity in C57BL/6 mouse assessed as inhibition of zymosan-induced arthritis score at 7 mg/kg, po administered 1 hr prior to zymosan challenge measured at 6 to 24 hrs by hematoxylin and eosin staining-based optical microscopy; type: functional, organism-based
How it was run: (§4)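 Mice dosed orally or i.p. 1 h before i.a. zymosan (500 μg/cavity) or saline. Whole knees taken at 6 and 24 h from six mice, fixed in 10% formalin 48 h, decalcified in 10% EDTA/PBS 1−2 weeks, paraffin-embedded. 5 μm sections H&E-stained and examined by light microscopy. Parameter scores summed into an arthritis index; means ± SEM, two experiments.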

Mus musculus [8] = assay: Antiinflammatory activity in zymosan-induced C57BL/6 mouse pleurisy model assessed as reduction in protein extravasation in thoracic cavity at 10 to 50 mg/kg, po administered 1 hr prior to zymosan challenge measured after 4 hrs; type: functional, organism-based
How it was run: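 Oral pretreatment 1 h before intrathoracic zymosan (100 μg/cavity in 100 μL saline). Cavities washed at 4 h with 1 mL PBS/10 mM EDTA. Total leukocytes counted on a particle counter, differentials from May-Grünwald-Giemsa cytospins (×10^6/cavity). Supernatant after 400g 10 min assayed for total protein by Bradford.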

Mus musculus [9] = assay: Antiinflammatory activity in C57BL/6 mouse assessed as inhibition of zymosan-induced IL6 production in cell-free supernatant of knee joint synovial washes at 7 mg/kg, po administered 1 hr prior to zymosan challenge measured at 6 to 24 hrs by sandwich ELISA method; type: functional, organism-based; how it was run: as §1
Mus musculus [10] = assay: Antiinflammatory activity in C57BL/6 mouse assessed as inhibition of zymosan-induced CXCL1/KC production in cell-free supernatant of knee joint synovial washes at 7 mg/kg, po administered 1 hr prior to zymosan challenge measured at 6 to 24 hrs by sandwich ELISA method; type: functional, organism-based; how it was run: as §1
J774.A1 [11] = assay: Antiinflammatory activity in mouse J774A.1 cells assessed as inhibition of zymosan and IFNgamma-induced iNOS expression at 1 to 10 uM preincubated for 1 hr followed by zymosan and IFNgamma addition measured after 24 hrs by Western blot analysis; type: functional, cell-based; how it was run: as §3
J774.A1 [12] = assay: Antiinflammatory activity in mouse J774A.1 cells assessed as inhibition of zymosan and IFNgamma-induced cytoplasmic calcium flux at 1 uM preincubated for 1 hr followed by zymosan and IFNgamma addition measured over 10 mins by FLIPR assay; type: functional, cell-based
How it was run: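 J774A.1 macrophages preincubated 1 h with HBSS or compound (1 μM), then stimulated with zymosan plus IFN-γ. Intracellular calcium followed over 600 s with a FLIPR Calcium Plus kit; mean signal from 360−600 s after stimulus used for analysis; quadruplicate wells.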

Mus musculus [13] = assay: Antiinflammatory activity in C57BL/6 mouse assessed as inhibition of zymosan-induced bleeding in synovial tissue at 7 mg/kg, po administered 1 hr prior to zymosan challenge measured at 6 to 24 hrs by hematoxylin and eosin staining-based optical microscopy; type: functional, organism-based; how it was run: as §4
Neutrophil = assay: Antiinflammatory activity in C57BL/6 mouse neutrophils assessed as inhibition of neutrophil adhesion to TNFalpha-primed mouse tEnd.1 cells at 0.1 uM preincubated for 1 hr with neutrophils followed by tEND.1 cells addition measured after 1 hr by Giemsa staining-based light microscopic method; type: functional, cell-based
How it was run: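 tEnd.1 endothelioma cells (10^4/well, 24 h) primed with mouse TNF-α (10 ng/mL) for 4 h. Bone marrow neutrophils preincubated 1 h with compound (0.1 μM) or fucoidan (25 μg/mL), then added at 50 per tEnd.1 cell for 1 h at 37 °C with shaking. After washing and Giemsa staining, adhesion index = fraction of tEnd.1 with bound neutrophils × neutrophils per tEnd.1 × 100.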

Mus musculus [14] = assay: Antiinflammatory activity in C57BL/6 mouse assessed as inhibition of zymosan-induced mononuclear cells recruitment in synovial cavity at 0.7 to 70 mg/kg, po administered 1 hr prior to zymosan challenge measured after 6 to 24 hrs by Grunwald-Giemsa-stained cytospin smear; type: functional, organism-based
Mus musculus [15] = assay: Antiinflammatory activity in C57BL/6 mouse assessed as inhibition of zymosan-induced total leukocyte accumulation in articular cavity at 7 mg/kg, po administered 1 hr prior to zymosan challenge measured at 6 hrs; type: functional, organism-based; how it was run: as §2

COC(=O)c1cc(O)c(O)c(O)c1 [GALLIC ACID METHYL ESTER]
inhibition (Mus musculus [1]): Active
inhibition in vivo at 7 mg/kg (Mus musculus [2]): 24%
inhibition (J774.A1 [3]): Active
inhibition (Mus musculus [4]): Active
inhibition (Mus musculus [5]): Active
inhibition (Mus musculus [6]): Active
inhibition (Mus musculus [7]): Active
Activity (Mus musculus [8]): Active
inhibition (Mus musculus [9]): Active
inhibition (Mus musculus [10]): Active
inhibition (J774.A1 [11]): Active
inhibition (J774.A1 [12]): Active
inhibition (Mus musculus [13]): Active
inhibition (Neutrophil): Active
inhibition (Mus musculus [14]): Active
inhibition (Mus musculus [15]): Active
